Laboratory results as given in ChEMBL document CHEMBL1156871, “Nonpeptidic tetrafluorophenoxymethyl ketone cruzain inhibitors as promising new leads for Chagas disease chemotherapy” (J Med Chem, 2010).
Active and inactive are the calls of the source. No cut-off for these calls is given here.

What was measured:
[1] = biological target: Cruzipain (Trypanosoma cruzi) (UniProt P25779); assay: Ratio of kinact to Ki for Trypanosoma cruzi cruzain
[2] = biological target: Cruzipain (Trypanosoma cruzi) (UniProt P25779); assay: (§1) Inhibition of Trypanosoma cruzi cruzain
[3] = biological target: Cruzipain (Trypanosoma cruzi, UniProt P25779); assay: as §1
[4] = system: Trypanosoma cruzi; assay: Antitrypanosomal activity against Trypanosoma cruzi trypomastigotes infected in C3H mouse assessed as infection in colon at 20 mg/kg, ip bid for 27 days; type: functional, organism-based; parameters: dose 20 mg/kg
Procedure, shortened: (§2)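 Female C3H mice (mean 22 g) infected ip with 1.2 × 10⁶ tissue-culture trypomastigotes. From 24 h post-infection, treated (n=5) with 20 mg/kg ip b.i.d. for 27 days in 70% DMSO:30% water, prepared daily; untreated controls n=3. Mice were sacrificed at day 77 post-infection for symptom scoring and histopathology of heart, skeletal muscle, liver, spleen and colon.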

[5] = system: Trypanosoma cruzi; assay: Antitrypanosomal activity against Trypanosoma cruzi trypomastigotes infected in C3H mouse assessed as acute chagas disease symptoms at 20 mg/kg, ip bid for 27 days; type: functional, organism-based; parameters: dose 20 mg/kg; procedure, shortened: as §2
[6] = system: Trypanosoma cruzi; assay: Antitrypanosomal activity against Trypanosoma cruzi trypomastigotes infected in C3H mouse assessed as infection in spleen at 20 mg/kg, ip bid for 27 days; type: functional, organism-based; parameters: dose 20 mg/kg; procedure, shortened: as §2
[7] = system: Trypanosoma cruzi; assay: Antitrypanosomal activity against Trypanosoma cruzi trypomastigotes infected in C3H mouse assessed as infection in skeletal muscle at 20 mg/kg, ip bid for 27 days; type: functional, organism-based; parameters: dose 20 mg/kg; settings: Muscle tissue; procedure, shortened: as §2
[8] = system: Mus musculus; assay: Toxicity in Trypanosoma cruzi trypomastigotes infected mouse model at 20 mg/kg, ip bid for 27 days; settings: in vivo, 648 h
[9] = system: Trypanosoma cruzi; assay: Antitrypanosomal activity against Trypanosoma cruzi trypomastigotes infected in C3H mouse assessed as infection in heart at 20 mg/kg, ip bid for 27 days; type: functional, organism-based; parameters: dose 20 mg/kg; procedure, shortened: as §2
[10] = system: Trypanosoma cruzi; assay: Antitrypanosomal activity against Trypanosoma cruzi trypomastigotes infected in C3H mouse assessed as infection in liver at 20 mg/kg, ip bid for 27 days; type: functional, organism-based; parameters: dose 20 mg/kg; procedure, shortened: as §2
[11] = system: Trypanosoma cruzi; assay: Antitrypanosomal activity against Trypanosoma cruzi trypomastigotes infected mouse model assessed as chagas disease symptoms at 20 mg/kg, ip bid for 27 days measured after 77 days of post infection
[12] = system: Trypanosoma cruzi; assay: Antitrypanosomal activity against Trypanosoma cruzi Y strain infected in BESM cells assessed as reduction of parasite number after 72 hrs; type: functional, organism-based
Procedure, shortened: (§3)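 BESM cells in RPMI-1640 with 5% heat-inactivated FCS (37 °C, 5% CO2) infected with Y-strain trypomastigotes, then given fresh medium with inhibitor at 0, 0.3, 1, 3 and 10 μM for 72 h. Fixed in 4% paraformaldehyde and stained with DAPI (0.1 μg/mL), then imaged. Nuclei were sorted by size: host >150 μm², parasite 2-4 μm². The parasite/host nuclei ratio gave the IC50, and the loss of host nuclei gave cytotoxicity. Duplicate or triplicate runs averaged.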

[13] = Cytotoxicity against BEMS cells; type: cell-based; settings: Bos taurus; procedure, shortened: as §3

Sequence of Cruzipain (Trypanosoma cruzi) (P25779 123-467 limits assumed): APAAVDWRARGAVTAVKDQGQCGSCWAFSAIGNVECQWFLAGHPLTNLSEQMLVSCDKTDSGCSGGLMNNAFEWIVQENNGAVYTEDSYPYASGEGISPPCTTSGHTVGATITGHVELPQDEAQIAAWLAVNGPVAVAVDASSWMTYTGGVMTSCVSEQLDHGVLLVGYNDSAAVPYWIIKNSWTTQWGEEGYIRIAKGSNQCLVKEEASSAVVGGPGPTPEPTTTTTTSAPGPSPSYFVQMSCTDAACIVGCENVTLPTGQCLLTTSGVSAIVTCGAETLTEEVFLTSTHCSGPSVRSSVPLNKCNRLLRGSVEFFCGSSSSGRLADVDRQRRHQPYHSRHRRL
Sequence of Cruzipain (P25779 whole entry): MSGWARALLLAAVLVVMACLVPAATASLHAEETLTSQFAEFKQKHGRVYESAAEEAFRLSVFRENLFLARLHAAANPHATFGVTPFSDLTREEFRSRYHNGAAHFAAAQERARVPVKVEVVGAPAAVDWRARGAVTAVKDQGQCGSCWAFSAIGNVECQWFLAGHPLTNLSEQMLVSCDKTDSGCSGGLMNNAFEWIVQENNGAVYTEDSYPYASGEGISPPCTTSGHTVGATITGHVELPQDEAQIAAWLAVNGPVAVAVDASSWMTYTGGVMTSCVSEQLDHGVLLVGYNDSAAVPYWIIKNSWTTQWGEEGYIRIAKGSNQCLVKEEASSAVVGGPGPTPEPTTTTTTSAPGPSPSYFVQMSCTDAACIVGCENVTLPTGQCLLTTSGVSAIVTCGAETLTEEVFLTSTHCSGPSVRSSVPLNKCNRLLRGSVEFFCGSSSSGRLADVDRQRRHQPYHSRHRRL

Structure (SMILES) | Ratio [1] | Kinact [2] | Ki [3] | Activity [4] | Activity [5] | Activity [6] | Activity [7] | Activity [8] | Activity [9] | Activity [10] | Activity [11] | IC50 [12] | IC50 [13]
CC(C(=O)COc1c(F)c(F)cc(F)c1F)n1cc([C@@](C)(NCc2ccc3ncccc3c2)C(C)C)nn1 (some centres undefined) | 12300 M⁻¹ s⁻¹ | 0.043 s⁻¹ | 6.76 µM | – | – | – | – | – | – | – | – | – | –
CCCCC(C(=O)COc1c(F)c(F)cc(F)c1F)n1cc([C@@](C)(NCc2ccc3ncccc3c2)C(C)C)nn1 (some centres undefined) | – | – | – | Active | Non-toxic | Active | inactive | Non-toxic | Active | Active | Active | 5.1 µM | > 10 µM
CCCCC(C(=O)COc1c(F)c(F)cc(F)c1F)n1cc([C@](C)(CC(C)C)NCc2ccc3ncccc3c2)nn1 (some centres undefined) | 657000 M⁻¹ s⁻¹ | 0.036 s⁻¹ | 0.1 µM | – | – | – | – | – | – | – | – | 3.1 µM | > 10 µM
CCCCC(C(=O)COc1c(F)c(F)cc(F)c1F)n1cc([C@@](C)(NCc2ccc3ncccc3c2)C2CC2)nn1 (some centres undefined) | 179000 M⁻¹ s⁻¹ | 0.089 s⁻¹ | 0.94 µM | – | – | – | – | – | – | – | – | 4.3 µM | > 10 µM
CCC(C(=O)COc1c(F)c(F)cc(F)c1F)n1cc([C@@](C)(NCc2ccc3ncccc3c2)C2CCC2)nn1 (mixture of isomers) | 522000 M⁻¹ s⁻¹ | 0.096 s⁻¹ | 0.35 µM | – | – | – | – | – | – | – | – | 5.8 µM | > 10 µM
CCCCC(C(=O)COc1c(F)c(F)cc(F)c1F)n1cc([C@@](C)(NCc2ccc3ncccc3c2)C2CCCC2)nn1 (some centres undefined) | – | – | 0.11 µM | – | – | – | – | – | – | – | – | 4.2 µM | 10 µM
CCCCC(C(=O)COc1c(F)c(F)cc(F)c1F)n1cc([C@@](C)(NCc2ccc3ncccc3c2)C2CCCCC2)nn1 (some centres undefined) | 58000 M⁻¹ s⁻¹ | 0.037 s⁻¹ | 1.22 µM | – | – | – | – | – | – | – | – | – | –
CCCCC(C(=O)COc1c(F)c(F)cc(F)c1F)n1cc([C@@](C)(NCc2ccc3ncccc3c2)C2CCC2)nn1 (some centres undefined) | 680000 M⁻¹ s⁻¹ | 0.047 s⁻¹ | 0.13 µM | – | – | – | – | – | – | – | – | 4.1 µM | > 10 µM
CCC(C(=O)COc1c(F)c(F)cc(F)c1F)n1cc([C@](C)(CC(C)C)NCc2ccc3ncccc3c2)nn1 (some centres undefined) | 487000 M⁻¹ s⁻¹ | 0.048 s⁻¹ | 0.19 µM | – | – | – | – | – | – | – | – | 5.7 µM | > 10 µM
CCC(C(=O)COc1c(F)c(F)cc(F)c1F)n1cc([C@@](C)(NCc2ccc3ncccc3c2)C(C)C)nn1 (some centres undefined) | 124000 M⁻¹ s⁻¹ | 0.066 s⁻¹ | 1.04 µM | – | – | – | – | – | – | – | – | 8.3 µM | > 10 µM
